According to PMC6595297 (British Journal of Clinical Pharmacology, 2019):

Legend:
[1] = preliminary data, cancer patients, ref data on file; cited from earlier work
[2] = system: CYP3A4; conditions: in vitro metabolism studies, ref data on file; cited from earlier work
[3] = Phase I DDI study: pevonedistat plasma PK alone and with itraconazole; type: in vivo, human; conditions: for AUC(0-t) / AUC(0-inf) / Cmax / clearance / half-life: human, plasma; for AUC(0-t): AUClast; for Cmax: C max; for clearance: CL; for half-life: t 1/2, mean (standard deviation)
Outline: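 Single IV pevonedistat given on day 1 alone and on day 8 with the CYP3A inhibitor. K2EDTA plasma was sampled within 1 h predose, at end of infusion, and at 0.5, 1, 2, 3, 4, 8, 12, 24, 48 and 72 h postdose. Samples were assayed by two GLP-validated LC–MS/MS methods (0.0500–25.0 and 1.00–500 ng mL−1). Noncompartmental PK was used. Day 8/day 1 geometric mean ratios with 90% CIs came from ANOVA (subject random), back-transformed.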

[4] = Safety and tolerability; type: in vivo, human
Outline: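 Patients had advanced solid tumours and ECOG PS 0–1. AEs were graded by NCI CTCAE v4.03 and monitored from the first dose of any study drug until 30–40 days after the last dose. The safety population was all patients receiving at least one pevonedistat dose.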

[5] = Pevonedistat 8 mg m^−2, + itraconazole (day 8) vs alone (day 1), n = 13
[6] = Pevonedistat 15 mg m^−2, + itraconazole (day 8) vs alone (day 1), n = 6
[7] = Pevonedistat 20 mg m^−2, + itraconazole (day 8) vs alone (day 1), n = 14
[8] = dose‐normalized PK, 8–20 mg m^−2 pooled, + itraconazole vs alone, n = 33
[9] = intravenous, 8 mg, geometric LS mean reference condition (day 1), Pevonedistat 8 mg m^−2 alone, itraconazole cohort, n = 13
[10] = intravenous, 15 mg, geometric LS mean reference condition (day 1), Pevonedistat 15 mg m^−2 alone, itraconazole cohort, n = 6
[11] = intravenous, 20 mg, geometric LS mean reference condition (day 1), Pevonedistat 20 mg m^−2 alone, itraconazole cohort, n = 14
[12] = intravenous, geometric LS mean test condition (day 8), Pevonedistat 8 mg m^−2 + itraconazole, n = 13, value from n − 1 patients
[13] = intravenous, geometric LS mean test condition (day 8), Pevonedistat 15 mg m^−2 + itraconazole, n = 6
[14] = intravenous, geometric LS mean test condition (day 8), Pevonedistat 20 mg m^−2 + itraconazole, n = 14
[15] = iv, 8 mg, geometric mean (% CV), 8 mg m^−2 IV single dose, – itraconazole (day 1), n=13
[16] = iv, 20 mg, geometric mean (% CV), 20 mg m^−2 IV single dose, – itraconazole (day 1), n=14
[17] = integrated analysis, 8–20 mg m^−2, n = 33
[18] = Pevonedistat 8 mg m^−2 + fluconazole (n = 13)
[19] = Pevonedistat 8 mg m^−2 + itraconazole (n = 13)
[20] = Pevonedistat 15 mg m^−2 + itraconazole (n = 6)
[21] = Pevonedistat 20 mg m^−2 + itraconazole (n = 19)
[22] = Pevonedistat + itraconazole, total (n = 38)
[23] = across all study groups, N = 51

## NS(=O)(=O)OC[C@@H]1C[C@@H](n2ccc3c(N[C@H]4CCc5ccccc54)ncnc32)C[C@@H]1O [Pevonedistat]
[1]
  Administered dose accounted for by metabolites: approximately 80%
[2]
  Contribution of CYP3A4 to pevonedistat biotransformation: 97%
[3]; [5]
  AUClast, geometric LS mean ratio (test/reference) (90% CI): 121.57 (110.92–133.24) %
  AUC∞, geometric LS mean ratio (test/reference) (90% CI): 122.95 (112.13–134.82) %
  C max, geometric LS mean ratio (test/reference) (90% CI): 113.05 (85.35–149.74) %
[3]; [6]
  AUClast, geometric LS mean ratio (test/reference) (90% CI): 130.16 (106.99–158.35) %
  AUC∞, geometric LS mean ratio (test/reference) (90% CI): 132.70 (111.10–158.49) %
  C max, geometric LS mean ratio (test/reference) (90% CI): 159.55 (89.97–282.96) %
[3]; [7]
  AUClast, geometric LS mean ratio (test/reference) (90% CI): 101.36 (90.72–113.23) %
  AUC∞, geometric LS mean ratio (test/reference) (90% CI): 100.89 (91.14–111.68) %
  C max, geometric LS mean ratio (test/reference) (90% CI): 77.26 (55.19–108.17) %
[3]; [8]
  Dose‐normalized AUClast, geometric LS mean ratio (test/reference) (90% CI): 113.61 (105.65–122.18) %
  Dose‐normalized AUC∞, geometric LS mean ratio (test/reference) (90% CI): 114.24 (106.54–122.50) %
  Dose‐normalized C max, geometric LS mean ratio (test/reference) (90% CI): 102.41 (83.12–126.19) %
[3]; [9]
  AUC(0-t): 459 ng·h/mL
  AUC(0-inf): 465 ng·h/mL
[3]; [10]
  AUC(0-t): 793 ng·h/mL
  AUC(0-inf): 798 ng·h/mL
[3]; [11]
  AUC(0-t): 1110 ng·h/mL
  AUC(0-inf): 1120 ng·h/mL
[3]; [12]
  AUC(0-t): 558 ng·h/mL
  AUC(0-inf): 572 ng·h/mL
[3]; intravenous, geometric LS mean test condition (day 8), Pevonedistat 15 mg m^−2 + itraconazole, n = 6, value from n − 1 patients
  AUC(0-t): 1030 ng·h/mL
[3]; intravenous, geometric LS mean test condition (day 8), Pevonedistat 20 mg m^−2 + itraconazole, n = 14, value from n − 1 patients
  AUC(0-t): 1130 ng·h/mL
[3]; [13]
  AUC(0-inf): 1060 ng·h/mL
  Cmax: 193 ng/mL
[3]; [14]
  AUC(0-inf): 1130 ng·h/mL
  Cmax: 137 ng/mL
[3]; intravenous, geometric LS mean test condition (day 8), Pevonedistat 8 mg m^−2 + itraconazole, n = 13
  Cmax: 66.8 ng/mL
[3]; [15]
  AUC(0-inf): 465 ng·h/mL
  clearance: 487 mL/min
[3]; iv, 8 mg, 8 mg m^−2 IV single dose, – itraconazole (day 1), n=13
  half-life: 10.8 h
[3]; iv, 15 mg, geometric mean (% CV), 15 mg m^−2 IV single dose, – itraconazole (day 1), n=6
  AUC(0-inf): 798 ng·h/mL
[3]; iv, 15 mg, 15 mg m^−2 IV single dose, – itraconazole (day 1), n=6
  half-life: 9.8 h
[3]; [16]
  AUC(0-inf): 1120 ng·h/mL
  clearance: 597 mL/min
[3]; iv, 20 mg, 20 mg m^−2 IV single dose, – itraconazole (day 1), n=14
  half-life: 10 h
[3]; iv, 8 mg m^−2 IV single dose, + itraconazole (day 8), n=13
  half-life: 13.5 h
[3]; iv, 15 mg m^−2 IV single dose, + itraconazole (day 8), n=6
  half-life: 11 h
[3]; iv, 20 mg m^−2 IV single dose, + itraconazole (day 8), n=14
  half-life: 10.8 h
[3]; [17]
  Dose‐normalized AUC∞ geometric mean ratio, presence vs. absence of itraconazole: 1.14
  Increase in geometric mean dose‐normalized AUC∞ with itraconazole: 14%
[3]; pevonedistat 8 mg m^−2
  AUC∞ geometric mean ratio, presence vs. absence of itraconazole: 1.23
[3]; pevonedistat 8 mg m^−2 single dose
  Increase in pevonedistat plasma systemic exposure with concomitant itraconazole: 23%
[3]; pevonedistat 20 mg m^−2
  AUC∞ geometric mean ratio, presence vs. absence of itraconazole: 1.01
[4]; N = 51
  Patients who discontinued study treatment due to AEs: 12%
[4]; [18]
  Abdominal pain, patients with AE: 1 (8) n (%)
  Anaemia, patients with AE: 3 (23) n (%)
  Asthenia, patients with AE: 3 (23) n (%)
  Constipation, patients with AE: 3 (23) n (%)
  Cough, patients with AE: 2 (15) n (%)
  Decreased appetite, patients with AE: 4 (31) n (%)
  Dehydration, patients with AE: 1 (8) n (%)
  Diarrhoea, patients with AE: 0 n (%)
  Dizziness, patients with AE: 1 (8) n (%)
  Dyspnoea, patients with AE: 2 (15) n (%)
  Fatigue, patients with AE: 3 (23) n (%)
  Headache, patients with AE: 3 (23) n (%)
  Hypokalaemia, patients with AE: 0 n (%)
  Hyponatraemia, patients with AE: 2 (15) n (%)
  Nausea, patients with AE: 3 (23) n (%)
  Vomiting, patients with AE: 3 (23) n (%)
[4]; [19]
  Abdominal pain, patients with AE: 3 (23) n (%)
  Anaemia, patients with AE: 3 (23) n (%)
  Asthenia, patients with AE: 2 (15) n (%)
  Constipation, patients with AE: 2 (15) n (%)
  Cough, patients with AE: 4 (31) n (%)
  Decreased appetite, patients with AE: 3 (23) n (%)
  Dehydration, patients with AE: 3 (23) n (%)
  Diarrhoea, patients with AE: 4 (31) n (%)
  Dizziness, patients with AE: 2 (15) n (%)
  Dyspnoea, patients with AE: 1 (8) n (%)
  Fatigue, patients with AE: 3 (23) n (%)
  Headache, patients with AE: 0 n (%)
  Hypokalaemia, patients with AE: 2 (15) n (%)
  Hyponatraemia, patients with AE: 1 (8) n (%)
  Nausea, patients with AE: 1 (8) n (%)
  Vomiting, patients with AE: 2 (15) n (%)
[4]; [20]
  Abdominal pain, patients with AE: 1 (17) n (%)
  Anaemia, patients with AE: 2 (33) n (%)
  Asthenia, patients with AE: 0 n (%)
  Constipation, patients with AE: 0 n (%)
  Cough, patients with AE: 0 n (%)
  Decreased appetite, patients with AE: 1 (17) n (%)
  Dehydration, patients with AE: 2 (33) n (%)
  Diarrhoea, patients with AE: 1 (17) n (%)
  Dizziness, patients with AE: 1 (17) n (%)
  Dyspnoea, patients with AE: 2 (33) n (%)
  Fatigue, patients with AE: 1 (17) n (%)
  Headache, patients with AE: 0 n (%)
  Hypokalaemia, patients with AE: 2 (33) n (%)
  Hyponatraemia, patients with AE: 1 (17) n (%)
  Nausea, patients with AE: 0 n (%)
  Vomiting, patients with AE: 1 (17) n (%)
[4]; [21]
  Abdominal pain, patients with AE: 2 (11) n (%)
  Anaemia, patients with AE: 6 (32) n (%)
  Asthenia, patients with AE: 2 (11) n (%)
  Constipation, patients with AE: 3 (16) n (%)
  Cough, patients with AE: 1 (5) n (%)
  Decreased appetite, patients with AE: 4 (21) n (%)
  Dehydration, patients with AE: 2 (11) n (%)
  Diarrhoea, patients with AE: 6 (32) n (%)
  Dizziness, patients with AE: 4 (21) n (%)
  Dyspnoea, patients with AE: 3 (16) n (%)
  Fatigue, patients with AE: 8 (42) n (%)
  Headache, patients with AE: 6 (32) n (%)
  Hypokalaemia, patients with AE: 3 (16) n (%)
  Hyponatraemia, patients with AE: 2 (11) n (%)
  Nausea, patients with AE: 2 (11) n (%)
  Vomiting, patients with AE: 6 (32) n (%)
[4]; [22]
  Abdominal pain, patients with AE: 6 (16) n (%)
  Anaemia, patients with AE: 11 (29) n (%)
  Asthenia, patients with AE: 4 (11) n (%)
  Constipation, patients with AE: 5 (13) n (%)
  Cough, patients with AE: 5 (13) n (%)
  Decreased appetite, patients with AE: 8 (21) n (%)
  Dehydration, patients with AE: 7 (18) n (%)
  Diarrhoea, patients with AE: 11 (29) n (%)
  Dizziness, patients with AE: 7 (18) n (%)
  Dyspnoea, patients with AE: 6 (16) n (%)
  Fatigue, patients with AE: 12 (32) n (%)
  Headache, patients with AE: 6 (16) n (%)
  Hypokalaemia, patients with AE: 7 (18) n (%)
  Hyponatraemia, patients with AE: 4 (11) n (%)
  Nausea, patients with AE: 3 (8) n (%)
  Vomiting, patients with AE: 9 (24) n (%)
[4]; Total (N = 51)
  Abdominal pain, patients with AE: 7 (14) n (%)
  Anaemia, patients with AE: 14 (27) n (%)
  Asthenia, patients with AE: 7 (14) n (%)
  Constipation, patients with AE: 8 (16) n (%)
  Cough, patients with AE: 7 (14) n (%)
  Decreased appetite, patients with AE: 12 (24) n (%)
  Dehydration, patients with AE: 8 (16) n (%)
  Diarrhoea, patients with AE: 11 (22) n (%)
  Dizziness, patients with AE: 8 (16) n (%)
  Dyspnoea, patients with AE: 8 (16) n (%)
  Fatigue, patients with AE: 15 (29) n (%)
  Headache, patients with AE: 9 (18) n (%)
  Hypokalaemia, patients with AE: 7 (14) n (%)
  Hyponatraemia, patients with AE: 6 (12) n (%)
  Nausea, patients with AE: 6 (12) n (%)
  Vomiting, patients with AE: 12 (24) n (%)
[4]; [23]
  Drug‐related AE: anaemia, patients: 6%
  Drug‐related AE: decreased appetite, patients: 6%
  Drug‐related AE: diarrhoea, patients: 10%
  Drug‐related AE: fatigue, patients: 6%
  Drug‐related AE: increased AST, patients: 6%
  Drug‐related AE: nausea, patients: 8%
  Drug‐related AE: pruritus, patients: 6%
  Drug‐related AE: vomiting, patients: 12%
[4]; safety population, N = 51
  Patients who died during Part A (not related to study drug): 14%
  Patients who experienced at least one drug‐related AE: 55%
  Patients with at least one grade ≥3 AE: 43%
  Patients with serious AEs (not deemed drug‐related): 25%
[4]; safety population, N = 51, all study groups
  Patients who experienced at least one AE: 98%
